Drawing on the array DNA melting data of Ke et al. (doi:10.1101/2024.01.08.574731), this text covers Tm and folding enthalpy for 37 sequences.

Data set [1] can be described thus: melting temperature; fluorescence melt of hairpins on a sequencing array, two-state fit, raised by 9.35 °C to match UV melts. The following applies: sodium 0.088 M. The gist of the method: (§1)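 On a sequenced MiSeq flow cell, library hairpins with annealed Cy3 and quencher oligos were imaged for Cy3 fluorescence in 2.5 °C steps up to 60 °C, in 50 mM Na-HEPES pH 8.0, 25 mM NaCl. Normalisation used pre-quench Cy3 and control constructs. Bootstrapped two-state fits gave melting temperature and folding enthalpy, combined by inverse variance across four replicates and with fitted temperatures raised by 9.35 °C to match UV melts.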

Data set [2] can be described thus: folding enthalpy; higher = less favourable; fluorescence melt of hairpins on a sequencing array, two-state fit. The conditions noted are these: sodium 0.088 M. The gist of the method: as §1

Take GTCGGCGAAAGCCTAGAC ((((((....)))..))): in data set [1], the Tm was determined as 47.1 °C. For the same sequence, in data set [2], the folding enthalpy is -18.1 kcal/mol.

For the sequence GTCGGCGAAAGCCTGAC ((((((....))).))), the Tm in data set [1] amounted to 56.9 °C. For the same sequence, the folding enthalpy in data set [2] is -15.6 kcal/mol.

Regarding GTCGGCGGAAACGTCGGC (.((.((....)).)).), the Tm in data set [1] came out at 54 °C. Moreover, the folding enthalpy in data set [2] was -35.5 kcal/mol.

Take GTCGGGGGAAACCCCAAC ((.((((....)))).)): the Tm in data set [1] is 38.5 °C. In addition, in data set [2], the folding enthalpy is -16.1 kcal/mol.

As to GTCGGGGGAAACCTCGGC (.((.((....)).)).), the Tm in data set [1] stood at 44.9 °C. Besides, the folding enthalpy in data set [2] was -35.4 kcal/mol.

Consider GTCGGTCGAAAGACTGAC (((.(((....))).))), for which the Tm in data set [1] is 61.2 °C. For the same sequence, the folding enthalpy in data set [2] is -38.1 kcal/mol.

Take GTCGGTGGAAACGCTGAC (((.(.(....).).))): the Tm in data set [1] was 42.6 °C. Further, the folding enthalpy in data set [2] is -20 kcal/mol.

As for GTCGGTGGAAACGTCGAC ((((..(....)..)))), in data set [1], the Tm came out at 45.3 °C. The folding enthalpy in data set [2] is -19.7 kcal/mol.

With GTCGTACGAAAGTAGGAC (((.(((....))).))), in data set [1], the Tm is 53.7 °C. The folding enthalpy in data set [2] is -39.7 kcal/mol.

Turning to GTCGTAGGAAACTACGAC (((((((....))))))), in data set [1], the Tm worked out at 63.3 °C. Moreover, in data set [2], the folding enthalpy was -43.6 kcal/mol.

Take GTCGTAGGAAACTACGGC (.(((((....))))).): the Tm in data set [1] came out at 52.8 °C. Further, the folding enthalpy in data set [2] is -36.3 kcal/mol.

Regarding GTCGTCACGAAAGTGGAC (((..(((....)))))), the Tm in data set [1] was 37.5 °C. Besides, in data set [2], the folding enthalpy is -13.3 kcal/mol.

Consider GTCGTCCGAAAGGAGGAC (((.(((....))).))), for which the Tm in data set [1] came to 62 °C. Besides, the folding enthalpy in data set [2] is -40.2 kcal/mol.

In the case of GTCGTCGAAAGACGTGAC ((((((....)))..))), the Tm in data set [1] stood at 39.6 °C. Besides, in data set [2], the folding enthalpy is -10.8 kcal/mol.

For GTCGTCGGAAACAACGAC (((((.(....).))))), the Tm in data set [1] came out at 48.3 °C. Further, the folding enthalpy in data set [2] was -38 kcal/mol.

With GTCGTCGGAAACGGCGAC ((((.((....)).)))), the Tm in data set [1] amounted to 62.3 °C. For the same sequence, the folding enthalpy in data set [2] was -41.9 kcal/mol.

In the case of GTCGTGCGAAAGCATGAC (((.(((....))).))), in data set [1], the Tm was found to be 66.3 °C. In addition, the folding enthalpy in data set [2] was -34.8 kcal/mol.

For the sequence GTCGTGGGAAACCACGGC (.(((((....))))).), the Tm in data set [1] is 59.9 °C. Moreover, the folding enthalpy in data set [2] was -40.4 kcal/mol.

Turning to GTCGTGGGAAACCGCGAC ((((.((....)).)))), the Tm in data set [1] turned out to be 60.8 °C. The folding enthalpy in data set [2] was -48.7 kcal/mol.

GTCGTTCGAAAGAAGAC (((.(((....)))))): the Tm in data set [1] turned out to be 35.6 °C. The folding enthalpy in data set [2] was -21.2 kcal/mol.

GTCTAACGAAAGTTCGAC (((.(((....))).))): in data set [1], the Tm stood at 43.2 °C. The folding enthalpy in data set [2] was -28.3 kcal/mol.

For GTCTAAGGAAACCTAGAC (((((.(....).))))), the Tm in data set [1] came to 34.3 °C. In addition, the folding enthalpy in data set [2] is -25.8 kcal/mol.

Consider GTCTACCGAAAGGTGAC (((.(((....)))))), for which the Tm in data set [1] stood at 50.3 °C. In addition, the folding enthalpy in data set [2] was -23.8 kcal/mol.

On to GTCTACGAAAGTAAGGAC ((((((....)))..))), for which the Tm in data set [1] was 31.2 °C. For the same sequence, the folding enthalpy in data set [2] was -19.5 kcal/mol.

With GTCTACGAAAGTACGAC ((((((....))).))), in data set [1], the Tm worked out at 38.1 °C. The folding enthalpy in data set [2] was -22.8 kcal/mol.

As for GTCTACGAAAGTATGGAC ((((((....)))..))), in data set [1], the Tm turned out to be 31.3 °C. In addition, the folding enthalpy in data set [2] was -16.3 kcal/mol.

In the case of GTCTACGGAAACGTAGAC (((((((....))))))), in data set [1], the Tm stood at 61 °C. Besides, in data set [2], the folding enthalpy is -46.2 kcal/mol.

Consider GTCTACTCGAAAGAGGAC (((..(((....)))))), for which the Tm in data set [1] came to 32.1 °C. Further, the folding enthalpy in data set [2] was -14.4 kcal/mol.

As for GTCTAGCGAAAGCTGGAC (((.(((....))).))), the Tm in data set [1] is 61.6 °C. For the same sequence, the folding enthalpy in data set [2] is -33.7 kcal/mol.

Consider GTCTAGCGAAAGCTTGAC (((.(((....))).))), for which, in data set [1], the Tm is 54.2 °C. Also, the folding enthalpy in data set [2] was -28.7 kcal/mol.

Regarding GTCTAGGGAAACCCAGAC ((((.((....)).)))), in data set [1], the Tm came out at 40.9 °C. For the same sequence, the folding enthalpy in data set [2] is -30.1 kcal/mol.

Regarding GTCTAGGGAAACCTAGGC (.(((((....))))).), in data set [1], the Tm was determined as 46.2 °C. The folding enthalpy in data set [2] is -24.7 kcal/mol.

Take GTCTATCCGAAAGGAGAC (((..(((....)))))): in data set [1], the Tm amounted to 31.8 °C. The folding enthalpy in data set [2] is -16.5 kcal/mol.

For the sequence GTCTATGAAAATAGAC ((((((....)))))), in data set [1], the Tm was found to be 49.5 °C. Further, the folding enthalpy in data set [2] is -32.8 kcal/mol.

With GTCTCAGGAAACTAAGAC ((((.((....)).)))), the Tm in data set [1] is 24.2 °C. In addition, the folding enthalpy in data set [2] was -11.5 kcal/mol.

Turning to GTCTCAGGAAACTGAGGC (.(((((....))))).), in data set [1], the Tm came out at 51.1 °C. In addition, the folding enthalpy in data set [2] was -37.3 kcal/mol.

In the case of GTCTCCCGAAAGGGCGAC (((.(((....))).))), the Tm in data set [1] is 53.2 °C. The folding enthalpy in data set [2] was -30.8 kcal/mol.
